Results taken from ChEMBL document CHEMBL3124803, “Integrating docking scores, interaction profiles and molecular descriptors to improve the accuracy of molecular docking: toward the discovery of novel Akt1 inhibitors” (Eur J Med Chem, 2014).

System: HCT-116
Assay: Cytotoxicity against human HCT116 cells assessed as growth inhibition after 72 hrs by MTT assay
Assay type: functional, cell-based
Settings: HCT-116, 72 h
How it was run: (§1)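 Cells exposed to compound for 72 h, then MTT added. Formazan crystals dissolved in DMSO and absorbance read at 570 nm. Run in triplicate in three independent experiments. IC₅₀ (50% cell growth inhibition) derived by dose-effect analysis.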

Compound | IC50
CNc1cc(N2CCC(CN)(c3ccc(Cl)c(Cl)c3)CC2)ncn1 | 16.7 µM
NCC1(c2ccc(Cl)c(Cl)c2)CCN(c2cc(N)ncn2)CC1 | 19.8 µM
Nc1ncnc(N2CCN(C(=O)[C@@H](N)Cc3ccccc3)CC2)c1Cl | 28.7 µM
Nc1ncnc(N2CCN(C(=O)C(N)Cc3ccc(Cl)cc3)CC2)c1Cl (racemic) | 4.36 µM
Nc1ncnc(N2CCN(C(=O)C(N)Cc3ccc(Cl)cc3)CC2)c1Br (racemic) | 5.15 µM
Nc1ncnc(N2CCN(C(=O)C(N)Cc3ccccc3)CC2)c1Br (racemic) | 6.19 µM

System: OVCAR-8
Assay: Cytotoxicity against human OVCAR8 cells assessed as growth inhibition after 72 hrs by MTT assay
Assay type: functional, cell-based
Settings: OVCAR-8, 72 h
How it was run: as §1

Compound | IC50
Nc1ncnc(N2CCN(C(=O)C(N)Cc3ccc(Cl)cc3)CC2)c1Cl (racemic) | 26.1 µM
Nc1ncnc(N2CCN(C(=O)C(N)Cc3ccc(Cl)cc3)CC2)c1Br (racemic) | 22.7 µM

Molecular target: RAC-alpha serine/threonine-protein kinase (Homo sapiens, UniProt P31749)
Assay: Inhibition of AKT1 (unknown origin) using ATP/eNOS as substrate incubated for 5 mins prior to substrate addition measured after 30 mins by fluorescence polarization assay
Settings: not given

Sequence of RAC-alpha serine/threonine-protein kinase (P31749 whole entry): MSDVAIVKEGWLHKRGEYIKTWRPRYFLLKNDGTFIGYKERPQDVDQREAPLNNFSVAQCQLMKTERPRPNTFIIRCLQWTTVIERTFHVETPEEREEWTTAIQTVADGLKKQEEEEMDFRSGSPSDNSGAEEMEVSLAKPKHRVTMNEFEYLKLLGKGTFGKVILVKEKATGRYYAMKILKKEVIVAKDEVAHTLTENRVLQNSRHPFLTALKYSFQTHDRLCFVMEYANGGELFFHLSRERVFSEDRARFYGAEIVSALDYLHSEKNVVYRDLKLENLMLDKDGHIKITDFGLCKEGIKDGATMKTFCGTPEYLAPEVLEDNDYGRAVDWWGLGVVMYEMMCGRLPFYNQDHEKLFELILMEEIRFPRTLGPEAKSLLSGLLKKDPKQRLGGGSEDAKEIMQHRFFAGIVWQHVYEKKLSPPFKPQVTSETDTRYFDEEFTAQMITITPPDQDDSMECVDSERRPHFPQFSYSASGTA

IC50 | Compound
1.83 µM | CNc1cc(N2CCC(CN)(c3ccc(Cl)c(Cl)c3)CC2)ncn1
4.32 µM | NCC1(c2ccc(Cl)c(Cl)c2)CCN(c2cc(N)ncn2)CC1
1.83 µM | Nc1ncnc(N2CCN(C(=O)[C@@H](N)Cc3ccccc3)CC2)c1Cl
0.017 µM | Nc1ncnc(N2CCN(C(=O)C(N)Cc3ccc(Cl)cc3)CC2)c1Cl (racemic)
0.0077 µM | Nc1ncnc(N2CCN(C(=O)C(N)Cc3ccc(Cl)cc3)CC2)c1Br (racemic)
0.432 µM | Nc1ncnc(N2CCN(C(=O)C(N)Cc3ccccc3)CC2)c1Br (racemic)
